# Published values from different studies.
# Protocols differ between the studies behind these lines.
# HSD11B2: 11-beta-hydroxysteroid dehydrogenase type 2 (HSD11B2, Homo sapiens, UniProt P80365)
# FGFR3: Fibroblast growth factor receptor 3 (FGFR3, Homo sapiens, UniProt P22607)
# CDK4: Cyclin-dependent kinase 4 (CDK4, Homo sapiens, UniProt P11802)
Structure (SMILES),target,test,conditions,quantity,result
Nc1ncc(-c2nc(N3CCOCC3)nc(N3CCOCC3)n2)c(C(F)F)n1,"Ribosomal protein S6 kinase alpha-1, N-terminal kinase domain (RPS6KA1, Homo sapiens, UniProt Q15418)","binding, competition with immobilised ligand",10 µM,remaining binding,75%
C[C@]12CC[C@H]3[C@@H](CCC4=CC(=O)CC[C@@H]43)[C@@H]1CC[C@@H]2O,HSD11B2,"enzyme activity, inhibitor","20 µM, lysate",inhibition,< 40%
COc1ncccc1-c1cnn2ccc(N3CCN(C(=O)OC(C)C)CC3)nc12,"Serine/threonine-protein kinase DCLK1 (DCLK1, Homo sapiens, UniProt O15075)","binding, competition with immobilised ligand",1 µM,remaining binding,99%
Cc1nn(C)cc1-c1nc2c(N3CCN(Cc4ccc(Cl)cc4)CC3)c(Cl)cnc2[nH]1,FGFR3,"binding, competition with immobilised ligand",1 µM,remaining binding,70%
C#Cc1n[nH]c2c(-c3cn([C@@H](C)c4ccccn4)c(=O)[nH]c3=O)cc(F)cc12,FGFR3,"enzyme activity, inhibitor",0.1 µM,inhibition,2.9%
CCOC(=O)[C@H]1Cc2c(cc([N+](=O)[O-])cc2[N+](=O)[O-])[C@H](O)[C@]12C(=O)Nc1ccc(Br)cc12,CDK4,"cell-free assay, inhibitor, TR-FRET",1 µM,inhibition,34.1%
CN1CC[C@@]2(C)c3cc(OC(=O)Nc4ccccc4)ccc3N(C)[C@@H]12,"Muscarinic acetylcholine receptor M2 (CHRM2, Homo sapiens, UniProt P08172)","ligand displacement, radioligand",10 µM,inhibition,7.6%
CCCCCCC(C)(C)c1cc(O)c2c(c1)OC(C)(C)C1CCC(=O)CC21 (stereo not shown),HSD11B2,"enzyme activity, inhibitor","20 µM, lysate",inhibition,< 40%
Clc1cccc(-c2c[nH]c3nccc(N4CCOCC4)c23)c1,"Serine/threonine-protein kinase 3 (STK3, Homo sapiens, UniProt Q13188)","thermal stability, DSF",20 µM,ΔTm,> 8 °C
CCOC(=O)[C@H]1Cc2c(cc([N+](=O)[O-])cc2[N+](=O)[O-])[C@H](O)[C@]12C(=O)Nc1cc(Br)ccc12,CDK4,"cell-free assay, inhibitor, TR-FRET",1 µM,inhibition,32.9%
